Measured values reported in ChEMBL document CHEMBL1138683 (J Med Chem, 2004).

Assays:
[1] = system: Mus musculus; assay: Anti convulsant activity administered intra peritoneally to mouse for subcutaneous metrazol test at 0.5 hr with dose of 100 mg/kg; 0/1= No of animals protected /No of animals tested; format: functional
[2] = Toxicity after oral administration of 100 mg/kg dose in rats;++++ means 100% animals exhibited toxicity; format: organism-based; set-up: dose 100 mg/kg, route oral; conditions: rat, in vivo
In short: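 Rats dosed orally with compound dissolved or suspended in 0.5% methylcellulose (0.04 mL per 10 g body weight). Anticonvulsant protection (MES or scMet) and toxicity scored at 15 min, 30 min, 1 h, 2 h and 4 h after dosing. Graded in steps of 25% of animals protected or showing toxicity.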

[3] = system: Mus musculus; assay: Anti convulsant activity administered intra peritoneally to mouse for subcutaneous metrazol test at 4 hr with dose of 300 mg/kg; 0/1= No of animals protected /No of animals tested; format: functional
[4] = system: Mus musculus; assay: Anti convulsant activity administered intra peritoneally to mouse at maximal electroshock test at 4 hr after the drug administered with dose of 100 mg/kg; 3/3= No of animals protected /No of animals tested; format: functional
[5] = system: Rattus norvegicus; assay: Anticonvulsant activity after oral administration of 30 mg/kg dose after 1 hr in rats;+ means 25% animals protected; format: functional, organism-based; set-up: dose 30 mg/kg
In short: (§1)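 Oral dosing of rats at a single dose, compound dissolved or suspended in 0.5% methylcellulose. Protection in the MES or scMet test checked 15 min, 30 min, 1 h, 2 h and 4 h after dosing. Scored as 25/50/75/100% of animals protected (+ to ++++), – for none.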

[6] = Anti convulsant activity administered intra peritoneally to mouse for toxicity at 0.5 hr with dose of 100 mg/kg; 0/8= No of animals exhibiting toxicity /No of animals tested; format: organism-based; set-up: dose 100 mg/kg; conditions: in vivo, ip
[7] = Anti convulsant activity administered intra peritoneally to mouse for toxicity at 4 hr with dose of 30 mg/kg; 0/2= No of animals exhibiting toxicity /No of animals tested; format: organism-based; set-up: dose 30 mg/kg; conditions: in vivo, ip
[8] = Anti convulsant activity administered intra peritoneally to mouse for toxicity at 4 hr with dose of 300 mg/kg; 2/2= No of animals exhibiting toxicity /No of animals tested; format: organism-based; set-up: dose 300 mg/kg; conditions: in vivo, ip
[9] = Anti convulsant activity administered intra peritoneally to mouse for toxicity at 0.5 hr with dose of 30 mg/kg; 0/4= No of animals exhibiting toxicity /No of animals tested; format: organism-based; set-up: dose 30 mg/kg; conditions: in vivo, ip
[10] = system: Mus musculus; assay: Anti convulsant activity administered intra peritoneally to mouse at maximal electroshock test at 0.5 hr after the drug administered with dose of 300 mg/kg; 1/1= No of animals protected /No of animals tested; format: functional
[11] = system: Mus musculus; assay: Anti convulsant activity administered intra peritoneally to mouse at maximal electroshock test at 4 hr after the drug administered with dose of 30 mg/kg; 0/1= No of animals protected /No of animals tested; format: functional
[12] = system: Mus musculus; assay: Anti convulsant activity administered intra peritoneally to mouse at maximal electroshock test at 0.5 hr after the drug administered with dose of 100 mg/kg; 2/3= No of animals protected /No of animals tested; format: functional
[13] = system: Rattus norvegicus; assay: Anticonvulsant activity after oral administration of 30 mg/kg dose after 15 min in rats; + means 25% of the animal protected; format: functional, organism-based; set-up: dose 30 mg/kg; in short: as §1
[14] = system: Mus musculus; assay: Anti convulsant activity administered intra peritoneally to mouse for subcutaneous metrazol test at 4 hr after the drug administered with dose of 100 mg/kg; 0/1= No of animals protected /No of animals tested; format: functional
[15] = system: Mus musculus; assay: Anti convulsant activity administered intra peritoneally to mouse for subcutaneous metrazol test at 0.5 h with dose of 300 mg/kg; 0/1= No of animals protected /No of animals tested; format: functional
[16] = system: Mus musculus; assay: Anti convulsant activity administered intra peritoneally to mouse at maximal electroshock test at 4 hr after the drug administered with dose of 300 mg/kg; 1/1= No of animals protected /No of animals tested; format: functional
[17] = system: Mus musculus; assay: Anti convulsant activity administered intra peritoneally to mouse for subcutaneous metrazol test at 0.5 hr with dose of 30 mg/kg; 0/1= No of animals protected /No of animals tested; format: functional
[18] = Anti convulsant activity administered intra peritoneally to mouse for toxicity at 4 hr with dose of 100 mg/kg; 3/4= No of animals exhibiting toxicity /No of animals tested; format: organism-based; set-up: dose 100 mg/kg; conditions: in vivo, ip
[19] = system: Rattus norvegicus; assay: Anticonvulsant activity after oral administration of 30 mg/kg dose after 2 hr in rats; +means 25% of the animal is protected; format: functional, organism-based; set-up: dose 30 mg/kg; in short: as §1
[20] = Anti convulsant activity administered intra peritoneally to mouse for subcutaneous metrazol test at 4 hr with dose of 300 mg/kg; 4/4= No of animals protected /No of animals tested; format: ADME, organism-based; set-up: dose 300 mg/kg
[21] = system: Mus musculus; assay: Anti convulsant activity administered intra peritoneally to mouse at maximal electroshock test at 0.5 h after the drug administered with dose of 30 mg/kg; 0/1= No of animals protected /No of animals tested; format: functional
[22] = system: Rattus norvegicus; assay: Anticonvulsant activity after oral administration of 100 mg/kg dose after 2 hr in rats; ++means 50% of the animals protected; format: functional, organism-based; set-up: dose 100 mg/kg; in short: as §1
[23] = system: Rattus norvegicus; assay: Anticonvulsant activity after oral administration of 100 mg/kg dose after 30 min in rats; ++ means 50% animals protected; format: functional, organism-based; set-up: dose 100 mg/kg; in short: as §1
[24] = system: Mus musculus; assay: Anti convulsant activity administered intra peritoneally to mouse for subcutaneous metrazol test at 4 hr after the drug administered with dose of 30 mg/kg; 0/1= No of animals protected /No of animals tested; format: functional; conditions: route intraperitoneal
[25] = system: Mus musculus; assay: Anti convulsant activity administered intra peritoneally to mouse at maximal electroshock test at 0.5 hr after the drug administered with dose of 100 mg/kg; 0/3= No of animals protected /No of animals tested; format: functional
[26] = system: Mus musculus; assay: Anti convulsant activity administered intra peritoneally to mouse at maximal electroshock test at 0.5 h after the drug administered with dose of 300 mg/kg; 0/1= No of animals protected /No of animals tested; format: functional
[27] = system: Mus musculus; assay: Anti convulsant activity administered intra peritoneally to mouse at maximal electroshock test at 4 hr after the drug administered with dose of 300 mg/kg; 0/1= No of animals protected /No of animals tested; format: functional
[28] = system: Mus musculus; assay: Anti convulsant activity administered intra peritoneally to mouse at maximal electroshock test at 4 hr after the drug administered with dose of 100 mg/kg; 0/3= No of animals protected /No of animals tested; format: functional
[29] = Anti convulsant activity administered intra peritoneally to mouse for toxicity at 4 hr with dose of 100 mg/kg; 0/4= No of animals exhibiting toxicity /No of animals tested; format: organism-based; set-up: dose 100 mg/kg; conditions: in vivo, ip
[30] = Anti convulsant activity administered intra peritoneally to mouse for toxicity at 4 hr with dose of 300 mg/kg; 0/2= No of animals exhibiting toxicity /No of animals tested; format: organism-based; set-up: dose 300 mg/kg; conditions: in vivo, ip
[31] = Anti convulsant activity administered intra peritoneally to mouse for toxicity at 0.5 hr with dose of 300 mg/kg; 1/4= No of animals exhibiting toxicity /No of animals tested; format: organism-based; set-up: dose 300 mg/kg; conditions: in vivo, ip
[32] = Anticonvulsant activity administered orally to rat for toxicity; conditions: in vivo, po
[33] = system: Mus musculus; assay: Anticonvulsant activity administered intra peritoneally to mouse for the protective index of toxicity by maximal electroshock test; T D50/ED50; format: functional
[34] = system: Mus musculus; assay: Anticonvulsant activity administered intra peritoneally to mouse at maximal electro shock test; the interval in parenthesis stands for 95% confidence interval; format: functional
[35] = system: Rattus norvegicus; assay: Anticonvulsant activity administered orally to rat at maximal electro shock test; the interval in parenthesis stands for 95% confidence interval; format: functional; conditions: po
[36] = system: Rattus norvegicus; assay: Anticonvulsant activity administered orally to rat at subcutaneous metrazol test; format: functional
[37] = system: Rattus norvegicus; assay: Anticonvulsant activity administered orally to rat for protective index of subcutaneous metrazol test; format: functional
[38] = system: Mus musculus; assay: Anticonvulsant activity administered intra peritoneally to mouse for protective index of subcutaneous metrazol test; format: functional
[39] = system: Rattus norvegicus; assay: Anticonvulsant activity administered orally to rat for the protective index of toxicity by maximal electroshock test; T D50/ED50; format: functional
[40] = system: Mus musculus; assay: Anticonvulsant activity administered intra peritoneally to mouse at subcutaneous metrazol test; format: functional; conditions: sc

## CC1(C)C(C(=O)NC(N)=S)C1(C)C
[1]
  Activity: 0
[2]
  Toxicity: 100% animals exhibited toxicity
[3]
  Activity: 0
[4]
  Activity: 3
[5]
  Activity: 25% animals protected
[6]
  Toxicity: 0
[7]
  Toxicity: 0
[8]
  Toxicity: 2
[9]
  Toxicity: 0
[10]
  Activity: 1
[11]
  Activity: 0
[12]
  Activity: 2
[13]
  Activity: 25% animals protected
[14]
  Activity: 0
[15]
  Activity: 0
[16]
  Activity: 1
[17]
  Activity: 0
[18]
  Toxicity: 3
[19]
  Activity: 25% animals protected
[20]
  Toxicity: 4
[21]
  Activity: 0
[22]
  Anticonvulsant Activity: 50% of the animals protected
[23]
  Activity: 25% animals protected
[24]
  Activity: 0

## CC1(C)C(C(=O)NO)C1(C)C
[3]
  Activity: 0
[25]
  Activity: 0
[6]
  Toxicity: 0
[7]
  Toxicity: 0
[26]
  Activity: 0
[27]
  Activity: 0
[9]
  Toxicity: 0
[28]
  Activity: 0
[29]
  Toxicity: 0
[11]
  Activity: 0
[14]
  Activity: 0
[15]
  Activity: 0
[30]
  Toxicity: 0
[17]
  Activity: 0
[21]
  Activity: 0
[31]
  Toxicity: 1
[24]
  Activity: 0

## CC1(C)C(C(=O)NCC(N)=O)C1(C)C
[32]
  TD50: > 500 mg/kg
[33]
  Ratio: 1.5
[34]
  ED50: 173 mg/kg
[35]
  ED50: 82 mg/kg
[36]
  ED50: > 250 mg/kg
[37]
  Activity: -2
[38]
  Activity: 2.3
[39]
  Activity: >6.1
[40]
  ED50: 115 mg/kg
